ChEMBL document CHEMBL1123041, “Synthesis of new bis(aminoethanethiol) (BAT) derivatives: possible ligands for 99mTc brain imaging agents” (J Med Chem, 1985)

Tests used:
[1] = tested on: Rattus norvegicus; assay: Biodistribution in Sprague-Dawley rat small intestine 2 minutes after intravenous administration, [99mTc]/[125I] IAP ratio); format: ADME, organism-based; conditions: in vivo
Procedure, shortened: (§1)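 99mTc complex and [125I]iodoantipyrine were co-injected iv into rats. Rats were killed by cardiectomy at 2 or 15 min, and organs were excised, weighed and gamma-counted in two channels with spillover correction. The ratio is 99mTc percent dose divided by 125I percent dose in the same organ, averaged over three rats. Radiochemical purity of the complexes was >95% by reversed-phase HPLC.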

[2] = tested on: Rattus norvegicus; assay: Biodistribution in Sprague-Dawley rat small intestine 15 minutes after intravenous administration, [99mTc]/[125I] IAP ratio); format: ADME, organism-based; conditions: in vivo, 0.25 h; procedure, shortened: as §1
[3] = tested on: Rattus norvegicus; assay: Biodistribution in Sprague-Dawley rat brain 15 minutes after intravenous administration, [99mTc]/[125I] IAP ratio); format: ADME, organism-based; conditions: in vivo, 0.25 h; procedure, shortened: as §1
[4] = tested on: Rattus norvegicus; assay: Biodistribution in Sprague-Dawley rat brain 2 minutes after intravenous administration, [99mTc]/[125I] IAP ratio); format: ADME, organism-based; conditions: in vivo; procedure, shortened: as §1
[5] = tested on: Rattus norvegicus; assay: Biodistribution in Sprague-Dawley rat skin 15 minutes after intravenous administration, [99mTc]/[125I] IAP ratio); format: ADME, organism-based, Zone of skin; conditions: in vivo, 0.25 h; procedure, shortened: as §1
[6] = tested on: Rattus norvegicus; assay: Compound was evaluated for the biodistribution in Sprague-Dawley rats in muscle 15 minutes after intravenous administration, [99mTc]/[125I] IAP ratio); format: ADME, organism-based, Muscle tissue; conditions: in vivo, 0.25 h; procedure, shortened: as §1
[7] = tested on: Rattus norvegicus; assay: Biodistribution in Sprague-Dawley rat blood 2 minutes after intravenous administration, [99mTc]/[125I] IAP ratio); format: ADME, organism-based; conditions: in vivo; procedure, shortened: as §1
[8] = tested on: Rattus norvegicus; assay: Biodistribution in Sprague-Dawley rat liver 2 minutes after intravenous administration, [99mTc]/[125I] IAP ratio); format: ADME, organism-based; conditions: in vivo; procedure, shortened: as §1
[9] = tested on: Rattus norvegicus; assay: Biodistribution in Sprague-Dawley rat blood 15 minutes after intravenous administration, [99mTc]/[125I] IAP ratio); format: ADME, organism-based; conditions: in vivo, 0.25 h; procedure, shortened: as §1
[10] = tested on: Rattus norvegicus; assay: Biodistribution in Sprague-Dawley rat lungs(2) 15 minutes after intravenous administration, [99mTc]/[125I] IAP ratio); format: ADME, organism-based, Lung; conditions: in vivo, 0.25 h; procedure, shortened: as §1
[11] = tested on: Rattus norvegicus; assay: Biodistribution in Sprague-Dawley rat muscle 2 minutes after intravenous administration, [99mTc]/[125I] IAP ratio); format: ADME, organism-based, Muscle tissue; conditions: in vivo; procedure, shortened: as §1
[12] = tested on: Rattus norvegicus; assay: Biodistribution in Sprague-Dawley rat stomach 2 minutes after intravenous administration, [99mTc]/[125I] IAP ratio); format: ADME, organism-based; conditions: in vivo; procedure, shortened: as §1
[13] = tested on: Rattus norvegicus; assay: Biodistribution in Sprague-Dawley rat kidneys(2) 15 minutes after intravenous administration, [99mTc]/[125I] IAP ratio); format: ADME, organism-based, Kidney; conditions: in vivo, 0.25 h; procedure, shortened: as §1
[14] = tested on: Rattus norvegicus; assay: Biodistribution in Sprague-Dawley rat skin 2 minutes after intravenous administration, [99mTc]/[125I] IAP ratio); format: ADME, organism-based, Zone of skin; conditions: in vivo; procedure, shortened: as §1
[15] = tested on: Rattus norvegicus; assay: Biodistribution in Sprague-Dawley rat thyroid 2 minutes after intravenous administration, [99mTc]/[125I] IAP ratio); format: ADME, organism-based, Thyroid gland; conditions: in vivo; procedure, shortened: as §1
[16] = tested on: Rattus norvegicus; assay: Biodistribution in Sprague-Dawley rat heart 2 minutes after intravenous administration, [99mTc]/[125I] IAP ratio); format: ADME, organism-based; conditions: in vivo; procedure, shortened: as §1
[17] = species: Homo sapiens; assay: The human serum protein binding activity was determined; format: functional
Procedure, shortened: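 Equilibrium dialysis: 0.4 mL pooled human serum against 0.4 mL 0.15 M phosphate buffer pH 7.4 containing 99mTc complex (~0.025 μCi), rotated 18 h at 37 °C. Both sides weighed and counted; percent free = buffer/serum radioactivity concentration ratio × 100. Membrane counted afterwards to check membrane binding.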

[18] = tested on: Rattus norvegicus; assay: Biodistribution in Sprague-Dawley rat lungs(2) 2 minutes after intravenous administration, [99mTc]/[125I] IAP ratio); format: ADME, organism-based, Lung; conditions: in vivo; procedure, shortened: as §1
[19] = tested on: Rattus norvegicus; assay: Biodistribution in Sprague-Dawley rat stomach 15 minutes after intravenous administration, [99mTc]/[125I] IAP ratio); format: ADME, organism-based; conditions: in vivo, 0.25 h; procedure, shortened: as §1
[20] = Partition coefficient was determined at pH 7.0.; format: ADME; conditions: octanol/water
Procedure, shortened: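 99mTc-labelled BAT complex shaken with 3 g each of 1-octanol and 0.1 M phosphate buffer (pH 7.0), vortexed 3 min at room temperature, centrifuged 5 min. Two 0.5 g samples per layer counted in a well counter; PC = cpm/g octanol over cpm/g buffer. Octanol layer repartitioned until values were consistent; usually repeated three times.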

[21] = tested on: Rattus norvegicus; assay: Biodistribution in Sprague-Dawley rat thyroid 15 minutes after intravenous administration, [99mTc]/[125I] IAP ratio); format: ADME, organism-based, Thyroid gland; conditions: in vivo, 0.25 h; procedure, shortened: as §1
[22] = tested on: Rattus norvegicus; assay: Biodistribution in Sprague-Dawley rat liver 15 minutes after intravenous administration, [99mTc]/[125I] IAP ratio); format: ADME, organism-based; conditions: in vivo, 0.25 h; procedure, shortened: as §1
[23] = tested on: Rattus norvegicus; assay: Biodistribution in Sprague-Dawley rat spleen 2 minutes after intravenous administration, [99mTc]/[125I] IAP ratio); format: ADME, organism-based; conditions: in vivo; procedure, shortened: as §1
[24] = tested on: Rattus norvegicus; assay: Biodistribution in Sprague-Dawley rat kidneys(2) 2 minutes after intravenous administration, [99mTc]/[125I] IAP ratio); format: ADME, organism-based, Kidney; conditions: in vivo; procedure, shortened: as §1
[25] = tested on: Rattus norvegicus; assay: Biodistribution in Sprague-Dawley rat spleen 15 minutes after intravenous administration, [99mTc]/[125I] IAP ratio); format: ADME, organism-based; conditions: in vivo, 0.25 h; procedure, shortened: as §1
[26] = tested on: Rattus norvegicus; assay: Biodistribution in Sprague-Dawley rat heart 15 minutes after intravenous administration, [99mTc]/[125I] IAP ratio); format: ADME, organism-based; conditions: in vivo, 0.25 h; procedure, shortened: as §1

SMILES: CC(C)(S)CNCC(CN)NCC(C)(C)S.Cl.Cl.Cl (stereo unspecified)
- Dose [1]: 5.09%
- Dose [2]: 11.8%
- Dose [3]: 0.288%
- Dose [4]: 1.28%
- Dose [5]: 9.43%
- Dose [6]: 18.5%
- Dose [7]: 13.6%
- Dose [8]: 21.7%
- Dose [9]: 8.07%
- Dose [10]: 1.57%
- Dose [11]: 9.19%
- Dose [12]: 2.23%
- Dose [13]: 2.47%
- Dose [14]: 8.84%
- Dose [15]: 0.124%
- Dose [16]: 1.08%
- Free [17]: 46.2%
- Dose [18]: 3.08%
- Dose [19]: 5.24%
- Partition coefficient [20]: 46.8
- Dose [21]: 0.045%
- Dose [22]: 22.7%
- Dose [23]: 0.274%
- Dose [24]: 3.57%
- Dose [25]: 0.206%
- Dose [26]: 0.375%
